Test results as given in PMC8764296 (International Journal of Nanomedicine, 2022).

Assay: Liver microsomal stability
Format: in vitro ADME
Settings: mouse liver microsomes 0.5 mg/mL, 50 μM, 37 °C, 4 hours incubation
Procedure, shortened: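 Compound at 50 μM (in vehicle or micelles), with coumarin as control, was preincubated 5 min at 37 °C with mouse liver microsomes (0.5 mg/mL) in PBS pH 7.4. Reactions were started with an NADPH-generating system (3 mM NADPH, 7.2 mM MgCl2, 6 mM G6P, 3 unit G6PDH) and sampled at 0, 5, 30 min and 1, 2, 4 h. Samples were DMSO-extracted for HPLC. ke from lnC versus t gave t1/2 and CL. Triplicate, mean and SD.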

In the case of O=c1ccc2ccccc2o1 [Coumarin], the “level remaining in liver microsome” value is reported as 10.7 ± 2.2%.
